Test results: ChEMBL document CHEMBL2346506, “Cytotoxicity and modulation of cancer-related signaling by (Z)- and (E)-3,4,3',5'-tetramethoxystilbene isolated from Eugenia rigida” (J Nat Prod, 2013)
Activity calls are given as the source filed them. The calls are words filed in the database; no cut-off is given here.

Columns and labels:
[1] = target: T1, Nitric oxide synthase, inducible (Mus musculus, UniProt P29477); experiment: Inhibition of iNOS in LPS-induced mouse RAW264.7 cells assessed as inhibition of […] at measured after 24 hrs; format: cell-based
T1 sequence (P29477 whole entry): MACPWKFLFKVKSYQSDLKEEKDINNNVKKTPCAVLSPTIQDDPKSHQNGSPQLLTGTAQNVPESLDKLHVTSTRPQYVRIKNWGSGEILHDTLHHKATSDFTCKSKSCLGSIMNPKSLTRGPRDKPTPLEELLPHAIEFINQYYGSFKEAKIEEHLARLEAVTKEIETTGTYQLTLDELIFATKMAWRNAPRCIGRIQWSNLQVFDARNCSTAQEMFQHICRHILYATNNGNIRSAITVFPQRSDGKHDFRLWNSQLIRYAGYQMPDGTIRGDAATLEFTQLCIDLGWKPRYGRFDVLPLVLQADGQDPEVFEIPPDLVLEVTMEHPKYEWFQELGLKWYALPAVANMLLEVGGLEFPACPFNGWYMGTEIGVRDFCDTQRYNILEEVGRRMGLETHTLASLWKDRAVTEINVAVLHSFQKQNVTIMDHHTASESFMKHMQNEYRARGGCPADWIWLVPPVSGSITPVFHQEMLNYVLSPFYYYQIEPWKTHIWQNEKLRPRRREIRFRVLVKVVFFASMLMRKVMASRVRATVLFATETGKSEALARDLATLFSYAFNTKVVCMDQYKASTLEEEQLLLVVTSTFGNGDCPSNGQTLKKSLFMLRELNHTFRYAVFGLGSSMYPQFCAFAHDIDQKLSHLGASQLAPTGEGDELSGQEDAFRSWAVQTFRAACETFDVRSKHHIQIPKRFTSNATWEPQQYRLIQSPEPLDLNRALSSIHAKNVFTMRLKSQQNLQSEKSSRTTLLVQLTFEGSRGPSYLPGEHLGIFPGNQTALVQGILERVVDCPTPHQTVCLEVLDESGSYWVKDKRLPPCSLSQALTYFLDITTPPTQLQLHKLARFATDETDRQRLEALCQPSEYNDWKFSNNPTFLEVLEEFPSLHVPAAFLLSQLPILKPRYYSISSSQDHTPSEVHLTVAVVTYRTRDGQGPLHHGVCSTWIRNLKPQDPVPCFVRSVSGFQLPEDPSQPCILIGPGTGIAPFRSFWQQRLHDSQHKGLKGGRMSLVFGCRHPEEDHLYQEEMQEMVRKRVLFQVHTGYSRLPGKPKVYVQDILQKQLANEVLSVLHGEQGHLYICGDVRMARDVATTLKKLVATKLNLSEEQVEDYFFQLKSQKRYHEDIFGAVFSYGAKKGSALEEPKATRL
Summary of the method: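 Mouse RAW 264.7 macrophages were seeded at 50 000 cells/well and grown 24 h. They were pretreated with samples for 30 min, then stimulated with LPS at 5 μg/mL for 24 h. Nitrite in the supernatant was measured by Griess reagent, and inhibition was calculated against the vehicle control. IC50 came from dose–response curves, with cytotoxicity checked in parallel.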

HeLa [2] = experiment: Inhibition of Stat3 signaling pathway in human HeLa cells assessed as measured as lowest concentration required 50 to 60 % inhibition of IL-6 induced luciferase treated 30 mins before induction; format: functional
Summary of the method: (§1)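 Reporter assay in cells transfected with pathway luciferase plasmids. Cells plated at 0.015 × 10⁶ per well in 10% FBS, switched after 24 h to DMEM with 1% FBS, then transfected. 24 h after transfection, compound (final 40, 60, 80 or 100 μM) was added, followed 30 min later by inducer (IL-6, TGF-β, wnt3a or PMA). Luciferase was read 4 or 6 h after induction (6 h for Notch, Wnt, Hedgehog). Value is the IC50 or the lowest concentration giving maximal 50–60% inhibition; two independent experiments.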

[3] = target: Myc proto-oncogene protein (Homo sapiens) (UniProt P01106); experiment: Inhibition of Myc signaling pathway in human HeLa cells assessed as measured as lowest concentration required 50 to 60 % inhibition of PMA induced luciferase treated 30 mins before induction; format: cell-based; summary of the method: as §1
[4] = Inhibition of Notch signaling pathway in human HeLa cells assessed as inhibition of PMA induced luciferase treated 30 mins before induction; format: cell-based; summary of the method: as §1
[5] = Inhibition of NFkappaB signaling pathway in human HeLa cells assessed as measured as lowest concentration required 50 to 60 % inhibition of PMA induced luciferase treated 30 mins before induction; format: cell-based; summary of the method: as §1
[6] = target: T2, Nitric oxide synthase, inducible (Mus musculus) (UniProt P29477); experiment: Inhibition of iNOS in LPS-induced mouse RAW264.7 cells assessed as inhibition of […] up to 33.3 uM measured after 24 hrs; format: cell-based
T2 sequence (whole entry): T1 sequence (P29477 whole entry)
Summary of the method: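 RAW 264.7 macrophages seeded at 50 000 per well and grown 24 h. Compound added 30 min before LPS (5 μg/mL), then cells incubated a further 24 h. Nitrite in the supernatant measured with Griess reagent relative to vehicle control. Parthenolide served as positive control; cytotoxicity checked in parallel.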

HL-60 [7] = experiment: Inhibition of PMA induced ROS generation in human HL60 cells assessed as inhibition of ROA mediated oxidation of DCFH at 100 uM; format: functional, cell-based
Summary of the method: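 HL-60 cells (0.8 × 10⁶/mL) in RPMI-1640 with 10% FBS were pretreated 30 min with compound (0.4–100 μM). PMA (100 ng/mL) was then added for 30 min, followed by DCFH-DA (5 μg/mL) for 15 min. DCF fluorescence read at Ex 485 / Em 530 nm and compared with vehicle control. Trolox served as positive control.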

[8] = Inhibition of NFkappaB signaling pathway in human HeLa cells assessed as inhibition of PMA induced luciferase treated 30 mins before induction; format: cell-based; summary of the method: as §1
[9] = Inhibition of Notch signaling pathway in human HeLa cells assessed as measured as lowest concentration required 50 to 60 % inhibition of PMA induced luciferase treated 30 mins before induction; format: cell-based; summary of the method: as §1
[10] = target: Forkhead box protein O1 (Homo sapiens) (UniProt Q12778); experiment: Inhibition of FoxO signaling pathway in human HeLa cells assessed as inhibition of luciferase at 100 uM […]; format: cell-based
KB [11] = experiment: Cytotoxicity against human KB cells assessed as growth inhibition measured after 48 hrs by Neutral Red dye assay
HL-60 [12] = experiment: Cytotoxicity against human HL60 cells assessed as growth inhibition measured after 48 hrs by XTT assay; format: functional, cell-based; conditions: HL-60, 48 h
HeLa [13] = experiment: Cytotoxicity against human HeLa cells assessed as growth inhibition measured after 48 hrs by Neutral Red dye assay
SK-OV-3 [14] = experiment: Cytotoxicity against human SKOV3 cells assessed as growth inhibition measured at 100 uM after 48 hrs by […] assay; format: functional, cell-based
LLC-PK1 = experiment: Cytotoxicity against pig LLC-PK1 cells assessed as growth inhibition measured after 48 hrs by Neutral Red dye assay; conditions: Sus scrofa, LLC-PK1, 48 h
HeLa [15] = experiment: Inhibition of smad3/4 signaling pathway in human HeLa cells assessed as inhibition of TGF-beta induced luciferase treated 30 mins before induction; format: functional, cell-based; summary of the method: as §1
[16] = Inhibition of AP1 signaling pathway in human HeLa cells assessed as measured as lowest concentration required 50 to 60 % inhibition of PMA induced luciferase treated 30 mins before induction; format: cell-based; summary of the method: as §1
HeLa [17] = experiment: Inhibition of smad3/4 signaling pathway in human HeLa cells assessed as measured as lowest concentration required 50 to 60 % inhibition of TGF-beta induced luciferase treated 30 mins before induction; format: functional; summary of the method: as §1
BT-549 [18] = experiment: Cytotoxicity against human BT549 cells assessed as growth inhibition measured after 48 hrs by Neutral Red dye assay; conditions: BT-549, 48 h
[19] = Inhibition of Hedgehog signaling pathway in human HeLa cells assessed as inhibition of PMA induced luciferase at 100 uM treated 30 mins before induction; format: cell-based; summary of the method: as §1
[20] = Inhibition of Ets signaling pathway in human HeLa cells assessed as measured as lowest concentration required 50 to 60 % inhibition of PMA induced luciferase treated 30 mins before induction; format: cell-based; summary of the method: as §1
SK-MEL = experiment: Cytotoxicity against human SK-MEL cells assessed as growth inhibition measured after 48 hrs by Neutral Red dye assay
[21] = Inhibition of Wnt signaling pathway in human HeLa cells assessed as inhibition of Wnt3a induced luciferase treated 30 mins before induction; format: cell-based; summary of the method: as §1
[22] = Inhibition of Wnt signaling pathway in human HeLa cells assessed as measured as lowest concentration required 50 to 60 % inhibition of Wnt3a induced luciferase treated 30 mins before induction; format: cell-based; summary of the method: as §1
[23] = Inhibition of Ets signaling pathway in human HeLa cells assessed as inhibition of PMA induced luciferase treated 30 mins before induction; format: cell-based; summary of the method: as §1
[24] = Inhibition of AP1 signaling pathway in human HeLa cells assessed as inhibition of PMA induced luciferase treated 30 mins before induction; format: cell-based; summary of the method: as §1
Vero = experiment: Cytotoxicity against african green monkey Vero cells assessed as growth inhibition measured after 48 hrs by Neutral Red dye assay; conditions: Chlorocebus sabaeus
HeLa [25] = experiment: Inhibition of Stat3 signaling pathway in human HeLa cells assessed as inhibition of IL-6 induced luciferase treated 30 mins before induction; format: functional, cell-based; summary of the method: as §1
[26] = Inhibition of E2F signaling pathway in human HeLa cells assessed as inhibition of PMA induced luciferase at 100 uM treated 30 mins before induction; format: cell-based; summary of the method: as §1
[27] = Inhibition of AP1 signaling pathway in human HeLa cells assessed as inhibition of PMA induced luciferase at 100 uM treated 30 mins before induction; format: cell-based; summary of the method: as §1
HeLa [28] = experiment: Cytotoxicity against human HeLa cells assessed as growth inhibition measured at 100 uM after 48 hrs by Neutral Red dye assay
[29] = Inhibition of Hedgehog signaling pathway in human HeLa cells assessed as inhibition of PMA induced luciferase treated 30 mins before induction; format: cell-based
Summary of the method: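 HeLa cells plated at 0.015 × 10⁶/well in 10% FBS medium, switched after 24 h to DMEM with 1% FBS, then transfected with a Hedgehog luciferase reporter. After 24 h, compounds were added at 40, 60, 80 or 100 μM final, 30 min before PMA. Luciferase was read 6 h later. The value is the IC50 or lowest concentration giving maximal 50–60% inhibition, from two independent experiments.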

KB [30] = experiment: Cytotoxicity against human KB cells assessed as growth inhibition measured at 100 uM after 48 hrs by Neutral Red dye assay
BT-549 [31] = experiment: Cytotoxicity against human BT549 cells assessed as growth inhibition measured at 100 uM after 48 hrs by Neutral Red dye assay
SK-OV-3 [32] = experiment: Cytotoxicity against human SKOV3 cells assessed as growth inhibition measured after 48 hrs by Neutral Red dye assay; conditions: SK-OV-3, 48 h
[33] = Inhibition of Hedgehog signaling pathway in human HeLa cells assessed as measured as lowest concentration required 50 to 60 % inhibition of PMA induced luciferase treated 30 mins before induction; format: cell-based; summary of the method: as §1

Myc proto-oncogene protein (Homo sapiens), sequence (P01106 whole entry): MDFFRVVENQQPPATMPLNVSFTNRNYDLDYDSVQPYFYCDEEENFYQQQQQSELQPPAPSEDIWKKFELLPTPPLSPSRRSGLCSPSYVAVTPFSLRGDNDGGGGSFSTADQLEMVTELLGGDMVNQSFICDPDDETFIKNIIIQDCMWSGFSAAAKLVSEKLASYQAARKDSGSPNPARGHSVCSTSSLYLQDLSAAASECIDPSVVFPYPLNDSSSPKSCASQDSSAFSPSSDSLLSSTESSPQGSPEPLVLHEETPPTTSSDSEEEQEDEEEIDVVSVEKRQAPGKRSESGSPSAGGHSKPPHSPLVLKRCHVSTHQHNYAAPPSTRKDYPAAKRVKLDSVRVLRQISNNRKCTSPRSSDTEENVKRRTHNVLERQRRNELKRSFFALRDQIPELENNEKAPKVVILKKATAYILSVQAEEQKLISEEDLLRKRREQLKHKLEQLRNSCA
Forkhead box protein O1 (Homo sapiens), sequence (Q12778 whole entry): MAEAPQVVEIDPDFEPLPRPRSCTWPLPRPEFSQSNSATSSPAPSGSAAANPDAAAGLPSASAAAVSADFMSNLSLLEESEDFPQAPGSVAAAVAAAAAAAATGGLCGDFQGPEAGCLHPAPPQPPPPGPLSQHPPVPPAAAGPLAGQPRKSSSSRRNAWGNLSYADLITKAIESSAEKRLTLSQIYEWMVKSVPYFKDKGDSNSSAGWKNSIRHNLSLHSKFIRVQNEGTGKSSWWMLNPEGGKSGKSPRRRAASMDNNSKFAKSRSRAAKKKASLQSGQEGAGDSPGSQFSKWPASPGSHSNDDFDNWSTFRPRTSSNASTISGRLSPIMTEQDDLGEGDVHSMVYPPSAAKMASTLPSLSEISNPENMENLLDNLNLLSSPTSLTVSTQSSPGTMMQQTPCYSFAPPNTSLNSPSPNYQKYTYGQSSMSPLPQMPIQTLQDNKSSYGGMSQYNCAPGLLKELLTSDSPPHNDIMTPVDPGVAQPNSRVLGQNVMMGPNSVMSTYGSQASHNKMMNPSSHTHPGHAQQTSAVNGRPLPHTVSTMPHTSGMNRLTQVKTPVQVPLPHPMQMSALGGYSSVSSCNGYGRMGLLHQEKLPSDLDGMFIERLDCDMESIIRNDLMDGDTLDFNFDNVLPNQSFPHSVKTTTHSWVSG

C=C1C(=O)O[C@@H]2C3O[C@]3(C)CC/C=C(\C)CC[C@@H]12 (stereo not given in full)
IC50 [1]: 8 µM

COc1cc(/C=C\c2ccc(OC)c(OC)c2)cc(OC)c1 [(Z)-3,4,3',5'-TETRAMETHOXYSTILBENE]
MED (HeLa [2]): 77 µM
MED [3]: 65 µM
IC50 [4]: 40 µM
MED [5]: 80 µM
inhibition [6]: inactive
inhibition (HL-60 [7]): inactive
IC50 [8]: 80 µM
MED [9]: 40 µM
inhibition [10]: < 40%
IC50 (KB [11]): 4.3 µM
IC50 (HL-60 [12]): 4.3 µM
IC50 (HeLa [13]): 3.6 µM
growth inhibition (GI) (SK-OV-3 [14]): inactive
IC50 (LLC-PK1): 6 µM
IC50 (HeLa [15]): 40 µM
MED [16]: 80 µM
MED (HeLa [17]): 55 µM
IC50 (BT-549 [18]): 4 µM
inhibition [19]: < 40%
MED [20]: 65 µM
IC50 (SK-MEL): 4.3 µM
IC50 [21]: 40 µM
MED [22]: 50 µM
IC50 [23]: 40 µM
IC50 [24]: 80 µM
IC50 (Vero): > 33.3 µM
IC50 (HeLa [25]): 50 µM
inhibition [26]: < 40%

Oc1ccc(/C=C/c2cc(O)cc(O)c2)cc1 [RESVERATROL]
MED (HeLa [2]): 53 µM
MED [3]: 55 µM
IC50 [4]: 40 µM
MED [5]: 60 µM
IC50 [8]: 50 µM
inhibition [27]: < 40%
MED [9]: 40 µM
inhibition [10]: < 40%
IC50 (HL-60 [12]): 31.8 µM
IC50 (LLC-PK1): 52.5 µM
growth inhibition (GI) (HeLa [28]): inactive
IC50 (HeLa [15]): 50 µM
IC50 [29]: 40 µM
MED (HeLa [17]): 33 µM
MED [20]: 55 µM
IC50 (SK-MEL): 47.3 µM
IC50 [21]: 60 µM
growth inhibition (GI) (KB [30]): inactive
MED [22]: 70 µM
growth inhibition (GI) (BT-549 [31]): inactive
IC50 [23]: 50 µM
IC50 (SK-OV-3 [32]): 113 µM
MED [33]: 40 µM
IC50 (Vero): 73.6 µM
IC50 (HeLa [25]): 70 µM
inhibition [26]: < 40%
